Assays:
[1] = target: Mu-type opioid receptor (Rattus norvegicus) (UniProt P33535); assay: Hill coefficient value was measured against mu sites in rat brain homogenates; assay type: tissue-based
[2] = target: T1, Kappa-type opioid receptor (Homo sapiens, UniProt P41145); assay: Compound was evaluated for the agonistic activity against Opioid receptor kappa 1 in rabbit vas deferens.; assay type: functional, Oryctolagus cuniculus; conditions: target entry is the homologue from another species
Outline: (§1)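 Isolated organs (guinea pig ileum myenteric plexus-longitudinal muscle, hamster vas deferens, rabbit vas deferens) were electrically stimulated, and inhibition of the evoked twitch contractions was recorded. The bath held a peptidase inhibitor mixture. Peptides were tested up to 10 μM.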

[3] = target: Delta-type opioid receptor (Rattus norvegicus) (UniProt P33533); assay: Hill coefficient value was measured against delta sites in rat brain homogenates; assay type: tissue-based
[4] = target: Delta-type opioid receptor (Rattus norvegicus, UniProt P33533); assay: Compound was evaluated for the inhibition of [3H]DSLET([[3H]D-Ser2,Leu5,Thr6]enkephalin binding to Opioid receptor delta 1 in rat brain homogenates.; assay type: tissue-based
[5] = target: T1, Kappa-type opioid receptor; assay: Receptor selectivity index is the ratio of the apparent KI at kappa opioid receptor over the apparent KI at the highest affinity site
Outline: (§2)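 RSI is the apparent KI at the given site divided by the apparent KI at the highest-affinity site. KI values come from [3H]DAGO (μ) and [3H]DSLET (δ) binding in rat brain membranes and [3H]bremazocine (κ) binding in guinea pig cerebellum membranes, all at 25 °C with peptidase inhibitors.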

Cavia porcellus [6] = species: Cavia porcellus; assay: The compound was evaluated for the antagonistic activity against DAGO (mu-receptor) in guinea pig ileum.; assay type: functional
[7] = target: Kappa-type opioid receptor (Cavia porcellus, UniProt P41144); assay: Compound was evaluated for the inhibition of [3H]bremazocine binding to Opioid receptor kappa 1 in guinea pig cerebellum membrane homogenates.; assay type: cell membranes
Outline: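 Guinea pig cerebellum crude membranes were incubated with [3H]bremazocine (0.5 nM) at 25 °C for 60 min with peptidase inhibitors. Values are the mean ± SEM of at least three independent observations.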

Mu-type opioid receptor [8] = target: Mu-type opioid receptor (Rattus norvegicus, UniProt P33535); assay: Compound was evaluated for the inhibition of [3H]DAGO([[3H]D-Ala,MePhe4,Glyol5]enkephalin) binding to mu sites in rat brain homogenates.; assay type: tissue-based
Mu-type opioid receptor [9] = target: Mu-type opioid receptor (Cavia porcellus, UniProt P97266); assay: Compound was evaluated for the agonistic activity against Opioid receptor mu 1 in guinea pig ileum.; assay type: functional, tissue-based; outline: as §1
Cavia porcellus [10] = species: Cavia porcellus; assay: The compound was evaluated for the antagonistic activity against dynorphin A in guinea pig ileum; assay type: functional
Outline: (§3)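 Isolated electrically stimulated organ (guinea pig ileum myenteric plexus-longitudinal muscle; rabbit vas deferens), run with a peptidase-inhibitor mixture, twitch contractions recorded. In the antagonism test, the peptide concentration was set to depress the twitch by 20-40%. Analogue tested up to 10 μM. Ke is the concentration reducing the effect of a double dynorphin A dose to that of a single dose. Mean ± SEM of at least four independent measurements.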

[11] = target: Kappa-type opioid receptor (Cavia porcellus) (UniProt P41144); assay: Hill coefficient value was measured against Opioid receptor kappa 1 in guinea pig cerebellum membrane homogenates; assay type: cell membranes
[12] = test system: Delta-type opioid receptor; assay: Receptor selectivity index is the ratio of the apparent KI at delta opioid receptor over the apparent KI at the highest affinity site; outline: as §2
Oryctolagus cuniculus = species: Oryctolagus cuniculus; assay: The compound was evaluated for the antagonistic activity in rabbit vas deferens; assay type: functional; outline: as §3
Cricetinae gen. sp. = assay: The compound was evaluated for the antagonistic activity in hamster vas deferens; assay type: functional, Cricetulus griseus
Outline: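 Agonist concentration chosen to depress twitch height by 20-40%. Ke is the peptide concentration that reduces the effect of a double agonist dose to that of a single dose. Peptide tested up to 10 μM. At least four independent measurements.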

Sequence of Delta-type opioid receptor (Rattus norvegicus, UniProt P33533) (P33533 whole entry): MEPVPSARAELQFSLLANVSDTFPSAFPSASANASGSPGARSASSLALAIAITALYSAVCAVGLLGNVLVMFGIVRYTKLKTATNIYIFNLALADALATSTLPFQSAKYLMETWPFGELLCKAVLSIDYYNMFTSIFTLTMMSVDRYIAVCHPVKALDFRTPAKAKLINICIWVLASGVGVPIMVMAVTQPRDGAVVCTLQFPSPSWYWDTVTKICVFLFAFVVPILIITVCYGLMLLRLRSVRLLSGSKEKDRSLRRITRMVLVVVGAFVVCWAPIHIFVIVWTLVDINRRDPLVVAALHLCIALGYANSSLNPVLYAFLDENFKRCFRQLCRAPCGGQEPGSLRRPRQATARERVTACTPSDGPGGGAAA
Sequence of Delta-type opioid receptor (Rattus norvegicus) (P33533 whole entry): as above
T1 sequence (P41145 whole entry): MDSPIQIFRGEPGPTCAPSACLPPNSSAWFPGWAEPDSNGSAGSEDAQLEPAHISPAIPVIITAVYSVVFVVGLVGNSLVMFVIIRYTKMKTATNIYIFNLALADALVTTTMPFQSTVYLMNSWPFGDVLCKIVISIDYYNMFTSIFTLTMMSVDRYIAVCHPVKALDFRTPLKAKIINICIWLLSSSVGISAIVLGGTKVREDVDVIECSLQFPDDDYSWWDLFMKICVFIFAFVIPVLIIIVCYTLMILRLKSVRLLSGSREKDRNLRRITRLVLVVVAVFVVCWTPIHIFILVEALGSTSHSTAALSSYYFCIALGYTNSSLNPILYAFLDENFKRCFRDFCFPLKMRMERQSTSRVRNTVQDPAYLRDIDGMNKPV
Sequence of Mu-type opioid receptor (Cavia porcellus, UniProt P97266) (P97266 whole entry): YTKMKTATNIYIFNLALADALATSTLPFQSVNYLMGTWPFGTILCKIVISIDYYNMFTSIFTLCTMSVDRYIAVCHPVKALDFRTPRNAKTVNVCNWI
Sequence of Kappa-type opioid receptor (Cavia porcellus) (P41144 whole entry): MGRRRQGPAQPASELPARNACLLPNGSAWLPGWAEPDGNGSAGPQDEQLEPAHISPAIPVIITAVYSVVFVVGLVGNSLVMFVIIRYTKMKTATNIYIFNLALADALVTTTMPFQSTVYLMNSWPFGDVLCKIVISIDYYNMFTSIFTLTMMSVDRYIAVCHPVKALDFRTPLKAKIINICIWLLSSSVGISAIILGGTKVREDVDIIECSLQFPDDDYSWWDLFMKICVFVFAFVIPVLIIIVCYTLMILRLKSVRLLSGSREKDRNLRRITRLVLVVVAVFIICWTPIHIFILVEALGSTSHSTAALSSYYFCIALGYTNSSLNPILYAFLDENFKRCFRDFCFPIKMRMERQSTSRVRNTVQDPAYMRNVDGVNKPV
Sequence of Kappa-type opioid receptor (Cavia porcellus, UniProt P41144) (P41144 whole entry): as above
Sequence of Mu-type opioid receptor (Rattus norvegicus) (P33535 whole entry): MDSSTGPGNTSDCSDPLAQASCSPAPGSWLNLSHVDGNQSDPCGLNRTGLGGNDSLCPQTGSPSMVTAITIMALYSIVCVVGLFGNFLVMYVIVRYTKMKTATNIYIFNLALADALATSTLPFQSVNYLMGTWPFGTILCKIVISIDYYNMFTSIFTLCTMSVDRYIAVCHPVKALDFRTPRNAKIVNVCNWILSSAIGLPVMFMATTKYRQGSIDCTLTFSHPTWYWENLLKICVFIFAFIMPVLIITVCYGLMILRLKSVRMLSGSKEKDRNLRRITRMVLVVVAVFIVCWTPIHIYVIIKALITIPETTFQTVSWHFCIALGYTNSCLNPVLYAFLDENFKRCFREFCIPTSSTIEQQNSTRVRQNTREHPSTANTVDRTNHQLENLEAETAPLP
Sequence of Mu-type opioid receptor (Rattus norvegicus, UniProt P33535) (P33535 whole entry): as above

Compound	Hill coefficient [1]	IC50 [2] [nM]	Hill coefficient [3]	Ki [4] [nM]	Ratio [5]	Ke (Cavia porcellus [6]) [nM]	Ki [7] [nM]	Ki (Mu-type opioid receptor [8]) [nM]	IC50 (Mu-type opioid receptor [9]) [nM]	Ke (Cavia porcellus [10]) [nM]	Hill coefficient [11]	Ratio [12]	Ke (Oryctolagus cuniculus) [nM]	Ke (Cricetinae gen. sp.) [nM]
CC(C)C[C@H](NC(=O)[C@@H](Cc1c[nH]c2ccccc12)NC(=O)CNC(=O)CNC(=O)[C@@H](N)Cc1ccc(O)cc1)C(=O)N[C@@H](CCCN=C(N)N)C(=O)N[C@@H](CCCN=C(N)N)C(=O)N[C@H](Cc1c[nH]c2ccccc12)C(=O)N[C@@H](CCCN=C(N)N)C(=O)N1CCC[C@@H]1C(=O)N[C@@H](CCCCN)C(=O)O	1.06	> 10000	0.92	631	1	249	73	142	> 10000	606	0.85	8.6	1432	–
CC[C@H](C)[C@H](NC(=O)[C@H](CCCNC(=N)N)NC(=O)[C@H](CCCNC(=N)N)NC(=O)[C@H](CC(C)C)NC(=O)[C@H](Cc1ccccc1)NC(=O)CNC(=O)CNC(=O)[C@@H](N)Cc1ccc(O)cc1)C(=O)N[C@@H](CCCNC(=N)N)C(=O)N1CCC[C@H]1C(=O)N[C@@H](CCCCN)C(=O)O [DYNORPHIN A (1-11)]	–	13.1	–	–	–	–	–	–	–	–	–	–	–	–
CC(C)C[C@H](NC(=O)[C@H](Cc1ccccc1)NC(=O)CNC(=O)[C@@H](Cc1c[nH]c2ccccc12)NC(=O)[C@@H](N)Cc1ccc(O)cc1)C(=O)N[C@@H](CCCN=C(N)N)C(=O)N[C@@H](CCCN=C(N)N)C(=O)N[C@H](Cc1c[nH]c2ccccc12)C(=O)N[C@@H](CCCN=C(N)N)C(=O)N1CCC[C@@H]1C(=O)N[C@@H](CCCCN)C(=O)O	1.15	> 10000	0.72	561	1.5	–	153	103	8890	206	0.83	5.5	433	–
CC[C@H](C)[C@H](NC(=O)[C@H](CCCNC(=N)N)NC(=O)[C@H](CCCNC(=N)N)NC(=O)[C@H](CC(C)C)NC(=O)[C@H](Cc1ccccc1)NC(=O)CNC(=O)CNC(=O)[C@@H](N)Cc1ccc(O)cc1)C(=O)N[C@@H](CCCNC(=N)N)C(=O)N1CCC[C@H]1C(=O)N[C@@H](CCCCN)C(=O)N[C@@H](CC(C)C)C(=O)N[C@@H](CCCCN)C(=O)N[C@@H](Cc1c[nH]c2ccccc12)C(=O)N[C@@H](CC(=O)O)C(=O)N[C@@H](CC(N)=O)C(=O)N[C@@H](CCC(N)=O)C(=O)O	–	–	–	–	–	–	0.23	–	–	–	–	–	–	–
CC(C)C[C@H](NC(=O)[C@@H](Cc1c[nH]c2ccccc12)NC(=O)CNC(=O)[C@@H](Cc1c[nH]c2ccccc12)NC(=O)[C@@H](N)Cc1ccc(O)cc1)C(=O)N[C@@H](CCCN=C(N)N)C(=O)N[C@@H](CCCN=C(N)N)C(=O)N[C@H](Cc1c[nH]c2ccccc12)C(=O)N[C@@H](CCCN=C(N)N)C(=O)N1CCC[C@@H]1C(=O)N[C@@H](CCCCN)C(=O)O	0.89	> 10000	0.86	134	1	83	23.8	51.5	> 10000	61	0.85	5.6	293	–
CC(C)C[C@H](NC(=O)[C@H](Cc1ccccc1)NC(=O)[C@@H](Cc1c[nH]c2ccccc12)NC(=O)CNC(=O)[C@@H](N)Cc1ccc(O)cc1)C(=O)N[C@@H](CCCN=C(N)N)C(=O)N[C@@H](CCCN=C(N)N)C(=O)N[C@H](Cc1c[nH]c2ccccc12)C(=O)N[C@@H](CCCN=C(N)N)C(=O)N1CCC[C@@H]1C(=O)N[C@@H](CCCCN)C(=O)O	1.31	> 10000	1.07	1040	1	40.5	19.6	327	222	10.3	1.03	53	1127	1127
CC[C@H](C)[C@H](NC(=O)[C@H](CCCN=C(N)N)NC(=O)[C@H](CCCN=C(N)N)NC(=O)[C@H](CC(C)C)NC(=O)[C@H](Cc1ccccc1)NC(=O)CNC(=O)CNC(=O)[C@@H](N)Cc1ccc(O)cc1)C(=O)N[C@@H](CCCN=C(N)N)C(=O)N1CCC[C@H]1C(=O)N[C@@H](CCCCN)C(=O)N[C@@H](CC(C)C)C(=O)N[C@@H](CCCCN)C(=O)N[C@@H](Cc1c[nH]c2ccccc12)C(=O)N[C@@H](CC(=O)O)C(=O)N[C@@H](CC(N)=O)C(=O)N[C@@H](CCC(=O)O)C(=O)O	–	–	–	–	–	–	–	–	–	–	0.79	–	–	–
CC(C)C[C@H](NC(=O)[C@H](Cc1ccccc1)NC(=O)CNC(=O)CNC(=O)[C@@H](N)Cc1ccc(O)cc1)C(=O)N[C@@H](CCCN=C(N)N)C(=O)N[C@@H](CCCN=C(N)N)C(=O)N[C@H](Cc1c[nH]c2ccccc12)C(=O)N[C@@H](CCCN=C(N)N)C(=O)N1CCC[C@@H]1C(=O)N[C@@H](CCCCN)C(=O)O	0.86	12.8	0.98	5.43	1	–	0.049	0.58	2.84	–	1	110	–	–
CC[C@H](C)[C@H](NC(=O)[C@H](CCCN=C(N)N)NC(=O)[C@H](CCCN=C(N)N)NC(=O)[C@H](CC(C)C)NC(=O)[C@H](Cc1ccccc1)NC(=O)CNC(=O)CNC(=O)[C@@H](N)Cc1ccc(O)cc1)C(=O)N[C@@H](CCCN=C(N)N)C(=O)N1CCC[C@@H]1C(=O)N[C@@H](CCCCN)C(=O)O	–	12.1	–	–	–	–	–	–	–	–	–	–	–	–
NCCCC[C@H](NC(=O)[C@H]1CCCN1C(=O)[C@H](CCCN=C(N)N)NC(=O)[C@@H](Cc1c[nH]c2ccccc12)NC(=O)[C@H](CCCN=C(N)N)NC(=O)[C@H](CCCN=C(N)N)NC(=O)[C@@H](Cc1c[nH]c2ccccc12)NC(=O)[C@H](Cc1ccccc1)NC(=O)CNC(=O)CNC(=O)[C@@H](N)Cc1ccc(O)cc1)C(=O)O	1.23	> 10000	0.9	303	1	13.9	20.6	20.3	69	–	0.96	15	199	–

— ChEMBL document CHEMBL1123230, “Synthesis and biological activities of dynorphin A analogues with opioid antagonist properties” (J Med Chem, 1986)
